Experiments:
[1] = target: T1, Muscarinic acetylcholine receptor M2 (Sus scrofa) (UniProt P06199); test: Tested for binding of [3H]N-methylscopolamine ([3H]NMS) at porcine heart ventricle muscarinic acetylcholine receptor M2 expressed as -logKa.
T1 sequence (whole entry): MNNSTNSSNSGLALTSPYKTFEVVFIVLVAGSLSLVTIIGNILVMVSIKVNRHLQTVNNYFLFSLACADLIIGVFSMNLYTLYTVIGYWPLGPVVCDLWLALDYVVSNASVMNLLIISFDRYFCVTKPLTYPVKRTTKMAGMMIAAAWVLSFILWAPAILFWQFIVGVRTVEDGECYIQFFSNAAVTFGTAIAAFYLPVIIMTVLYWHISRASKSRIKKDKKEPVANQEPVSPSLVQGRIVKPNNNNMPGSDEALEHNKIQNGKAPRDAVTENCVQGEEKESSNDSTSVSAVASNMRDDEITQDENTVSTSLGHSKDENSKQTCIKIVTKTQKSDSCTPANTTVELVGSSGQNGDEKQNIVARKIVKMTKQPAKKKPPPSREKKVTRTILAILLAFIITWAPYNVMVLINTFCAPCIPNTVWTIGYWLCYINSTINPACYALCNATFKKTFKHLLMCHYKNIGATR
Procedure, shortened: (§1)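 Pig heart ventricle homogenates in 2.7 mM MgHPO4, 45 mM Tris-HCl, pH 7.3, 37 °C; [3H]NMS 0.20 nM with increasing test compound concentrations; incubation 180–530 min, calculated to reach equilibrium. Nonspecific binding with 1 μM atropine; bound label separated by rapid vacuum filtration onto glass filters and counted by liquid scintillation. Affinities for free and NMS-occupied receptor derived from binding curves.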

[2] = target: T1, Muscarinic acetylcholine receptor M2 (Sus scrofa); test: Binding affinity for [3H]NMS-occupied muscarinic acetylcholine receptor M2 from porcine heart ventricle.; procedure, shortened: as §1
[3] = target: T1, Muscarinic acetylcholine receptor M2 (Sus scrofa); test: Cooperativity factor pAlpha at porcine heart ventricle muscarinic acetylcholine receptor M2.; procedure, shortened: as §1
[4] = target: T2, Muscarinic acetylcholine receptor M2 (Sus scrofa, UniProt P06199); test: Effective concentration required to inhibit dissociation of [3H]NMS from porcine heart ventricles muscarinic acetylcholine receptor M2.
T2 sequence (P06199 whole entry): T1 sequence (whole entry)
Procedure, shortened: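 [3H]NMS dissociation in pig heart ventricle homogenates, Mg/Tris buffer pH 7.3, 37 °C. Membranes equilibrated 30 min with 0.2 nM [3H]NMS, then 1 μM atropine added alone or with various test compound concentrations. Either complete time courses over 120 min or two-point measurement (0 and 10 min); monoexponential apparent k-1 by nonlinear regression; filtration and scintillation counting.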

Row | Compound | -logKa [1] | p alphaKa [2] | pAlpha [3] | EC50 [4] [nM]
1 | C[N+](C)(CCCCCC[N+](C)(C)CCCN1C(=O)c2cc3ccccc3cc2C1=O)CCCN1C(=O)c2ccccc2C1=O | 7.27 | 6.8 | -0.47 | 145
2 | CC(C)(CN1C(=O)c2ccccc2C1=O)C[N+](C)(C)CCCCCC[N+](C)(C)CCCN1C(=O)c2ccccc2C1=O | 6.9 | 6.86 | -0.04 | 135
3 | Cc1ccc2c(c1)C(=O)N(CC(C)(C)C[N+](C)(C)CCCCCC[N+](C)(C)CC(C)(C)CN1C(=O)c3ccccc3C1=O)C2=O | 6.73 | 6.9 | 0.17 | 120
4 | C[N+](C)(CCCCCC[N+](C)(C)CCCN1C(=O)C2C3c4ccccc4C(c4ccccc43)C2C1=O)CCCN1C(=O)c2ccccc2C1=O (stereo not given) | 7.78 | 6.56 | -1.21 | 204
5 | Cc1ccc2c(c1)C(=O)N(CCC[N+](C)(C)CCCCCC[N+](C)(C)CCCN1C(=O)c3ccccc3C1=O)C2=O | 6.73 | 6.42 | -0.31 | 324
6 | C[N+](C)(CCCCCC[N+](C)(C)CCCN1C(=O)c2cc(F)c(F)cc2C1=O)CCCN1C(=O)c2ccccc2C1=O | 6.68 | 6.31 | -0.37 | 457
7 | C[N+](C)(CCCCCC[N+](C)(C)CCCN1C(=O)c2ccc(C(F)(F)F)cc2C1=O)CCCN1C(=O)c2ccc(C(F)(F)F)cc2C1=O | 6.37 | 6.15 | -0.22 | 447
8 | C[N+](C)(CCCCCC[N+](C)(C)CCCN1C(=O)c2cc(F)c(F)cc2C1=O)CCCN1C(=O)c2cc(F)c(F)cc2C1=O | 6.47 | 6.08 | -0.39 | 741
9 | Cc1ccc2c(c1)C(=O)N(CCC[N+](C)(C)CCCCCC[N+](C)(C)CCCN1C(=O)c3ccc(C)cc3C1=O)C2=O | 7.08 | 6.75 | -0.33 | 170
10 | CC(C)(CN1C(=O)c2ccccc2C1=O)C[N+](C)(C)CCCCCC[N+](C)(C)CC(C)(C)CN1C(=O)c2ccccc2C1=O | 7.08 | 6.87 | -0.21 | 178
11 | C[N+](C)(CCCCCC[N+](C)(C)CCCN1C(=O)c2ccccc2C1=O)CCCN1C(=O)c2ccccc2C1=O | 6.19 | 5.73 | -0.47 | 1350
12 | CC(C)(C)c1ccc2c(c1)C(=O)N(CCC[N+](C)(C)CCCCCC[N+](C)(C)CCCN1C(=O)c3ccccc3C1=O)C2=O | 7.25 | 6.43 | -0.81 | 309
13 | C[N+](C)(CCCCCC[N+](C)(C)CCCN1C(=O)c2cc(Cl)c(Cl)cc2C1=O)CCCN1C(=O)c2cc(Cl)c(Cl)cc2C1=O | 6.83 | 6.57 | -0.29 | 229
14 | C[N+](C)(CCCCCC[N+](C)(C)CCCN1C(=O)c2nccnc2C1=O)CCCN1C(=O)c2nccnc2C1=O | 5.44 | 5 | -0.44 | 6310
15 | C[N+](C)(CCCCCC[N+](C)(C)CCCN1C(=O)c2nccnc2C1=O)CCCN1C(=O)c2ccccc2C1=O | 6.25 | 5.66 | -0.59 | 1620
16 | C[N+](C)(CCCCCC[N+](C)(C)CCCN1C(=O)C2C3c4ccccc4C(c4ccccc43)C2C1=O)CCCN1C(=O)C2C3c4ccccc4C(c4ccccc43)C2C1=O (stereo not given) | 8.12 | 6.74 | -1.38 | 398
17 | C[N+](C)(CCCCCC[N+](C)(C)CCCN1C(=O)c2cc(Cl)c(Cl)cc2C1=O)CCCN1C(=O)c2ccccc2C1=O | 7.08 | 6.9 | -0.17 | 115
18 | C[N+](C)(CCCCCC[N+](C)(C)CCCN1C(=O)c2cc3ccccc3cc2C1=O)CCCN1C(=O)c2cc3ccccc3cc2C1=O | 7.62 | 6.77 | -0.85 | 204
19 | CC(C)(C)c1ccc2c(c1)C(=O)N(CCC[N+](C)(C)CCCCCC[N+](C)(C)CCCN1C(=O)c3ccc(C(C)(C)C)cc3C1=O)C2=O | 7.38 | 6.49 | -0.89 | 302
20 | C[N+](C)(CCCCCC[N+](C)(C)CCCN1C(=O)c2ccc(C(F)(F)F)cc2C1=O)CCCN1C(=O)c2ccccc2C1=O | 6.32 | 6.12 | -0.21 | 501

The remaining lines, values ahead:

Row | -logKa [1] | p alphaKa [2] | pAlpha [3] | EC50 [4] [nM] | Compound
21 | 7.24 | 7.04 | -0.2 | 115 | C[N+](C)(CCCCCC[N+](C)(C)CCCN1C(=O)c2cccc3cccc(c23)C1=O)CCCN1C(=O)c2ccccc2C1=O
22 | 7.2 | 7.07 | -0.13 | 70.8 | Cc1ccc2c(c1)C(=O)N(CCC[N+](C)(C)CCCCCC[N+](C)(C)CC(C)(C)CN1C(=O)c3ccccc3C1=O)C2=O
23 | 8.01 | 7.79 | -0.22 | 25.1 | Cc1ccc2c(c1)C(=O)N(CCC[N+](C)(C)CCCCCC[N+](C)(C)CCCN1C(=O)c3cccc4cccc(c34)C1=O)C2=O
24 | 8.07 | 8.24 | 0.17 | 7.76 | CC(C)(CN1C(=O)c2cccc3cccc(c23)C1=O)C[N+](C)(C)CCCCCC[N+](C)(C)CCCN1C(=O)c2cccc3cccc(c23)C1=O
25 | 7.9 | 8.23 | 0.32 | 7.59 | Cc1ccc2c(c1)C(=O)N(CCC[N+](C)(C)CCCCCC[N+](C)(C)CC(C)(C)CN1C(=O)c3cccc4cccc(c34)C1=O)C2=O
26 | 7.48 | 7.44 | -0.04 | 36.3 | Cc1ccc2c(c1)C(=O)N(CC(C)(C)C[N+](C)(C)CCCCCC[N+](C)(C)CCCN1C(=O)c3cccc4cccc(c34)C1=O)C2=O
27 | 8.11 | 7.83 | -0.28 | 13.8 | C[N+](C)(CCCCCC[N+](C)(C)CCCN1C(=O)c2cccc3cccc(c23)C1=O)CCCN1C(=O)c2cccc3cccc(c23)C1=O
28 | 7.28 | 7.28 | -0.005 | 52.5 | CC(C)(CN1C(=O)c2ccccc2C1=O)C[N+](C)(C)CCCCCC[N+](C)(C)CCCN1C(=O)c2cccc3cccc(c23)C1=O
29 | 7.41 | 7.97 | 0.56 | 18.6 | CC(C)(CN1C(=O)c2ccccc2C1=O)C[N+](C)(C)CCCCCC[N+](C)(C)CC(C)(C)CN1C(=O)c2cccc3cccc(c23)C1=O
30 | 7.51 | 8.04 | 0.53 | 8.51 | CC(C)(CN1C(=O)c2cccc3cccc(c23)C1=O)C[N+](C)(C)CCCCCC[N+](C)(C)CC(C)(C)CN1C(=O)c2cccc3cccc(c23)C1=O
31 | 8.29 | 8.66 | 0.37 | 4.37 | CC(C)(CN1C(=O)c2cccc3cccc(c23)C1=O)C[N+](C)(C)CCCCCC[N+](C)(C)CCCN1C(=O)c2ccccc2C1=O [NAPHMETHONIUM]
32 | 7.41 | 7.44 | 0.03 | 36.3 | Cc1ccc2c(c1)C(=O)N(CCC[N+](C)(C)CCCCCC[N+](C)(C)CC(C)(C)CN1C(=O)c3ccc(C)cc3C1=O)C2=O
33 | 7.26 | 7.45 | 0.19 | 55 | Cc1ccc2c(c1)C(=O)N(CC(C)(C)C[N+](C)(C)CCCCCC[N+](C)(C)CCCN1C(=O)c3ccccc3C1=O)C2=O
34 | 7.21 | 7.38 | 0.17 | 46.8 | Cc1ccc2c(c1)C(=O)N(CC(C)(C)C[N+](C)(C)CCCCCC[N+](C)(C)CC(C)(C)CN1C(=O)c3ccc(C)cc3C1=O)C2=O
35 | 7.9 | 8.19 | 0.29 | 14.1 | Cc1ccc2c(c1)C(=O)N(CC(C)(C)C[N+](C)(C)CCCCCC[N+](C)(C)CC(C)(C)CN1C(=O)c3cccc4cccc(c34)C1=O)C2=O

Reference: ChEMBL document CHEMBL1145782, “Systematic development of high affinity bis(ammonio)alkane-type allosteric enhancers of muscarinic ligand binding” (J Med Chem, 2003)
